Published values pooled from the literature.
Each line is one published result; the experiments were not run side by side.
Target: Cyclin-dependent kinase-like 3 (CDKL3, Homo sapiens, UniProt Q8IVW4)

SMILES	effect on	method	concentration	remaining binding [%]
COc1cnc(Nc2cccc(S(N)(=O)=O)c2)nc1N1CCN(c2ccccc2)CC1	binding	competition with immobilised ligand	1 µM	100
Nc1ncc2c(n1)-c1c([nH]c3ccc(C#CC4CC4)cc13)CCCC2	binding	competition with immobilised ligand	1 µM	83
Cc1cnc(Nc2ccc(C(=O)N3CCC(N4CCCC4)CC3)cc2)nc1-c1cc2ccccc2s1	binding	competition with immobilised ligand	1 µM	89
Cn1nc(C(=O)NCc2ccc(C(=O)O)cc2)cc1-c1ccc2[nH]ccc2c1	cell-free assay	competition with immobilised ligand	0.1 µM	100
N[C@@H]1CCN(c2nccc(-c3cnn4ncccc34)n2)C1	binding		1 µM	80
CC(C)CC(=O)N1CCc2nc(-c3ccc(Br)cc3)nc(N(C)Cc3ccccc3)c2C1	cell-free assay	competition with immobilised ligand	0.1 µM	89
F[C@@H]1CCN(c2nccc(-c3cnn4ncccc34)n2)C1	binding		1 µM	100
O=C(c1ccc(Nc2ncc(Cl)c(-c3ccc(Cl)s3)n2)cc1)N1CCC(N2CCCC2)CC1	binding	competition with immobilised ligand	1 µM	39
O=C(Nc1c[nH]nc1C(=O)NC1CCNCC1)c1cc(F)cc(F)c1	binding	competition with immobilised ligand	1 µM	100
C=CC(=O)N1CCC(C(=O)NCC(=O)N2CCN(c3nc(-c4cnc(N)nc4C(F)F)nc(N4CCOCC4)n3)CC2)CC1	binding	competition with immobilised ligand	1 µM	100
O=C(c1ccc(Nc2ncc(Cl)c(-c3cc4ccccc4s3)n2)cc1)N1CCC(N2CCCC2)CC1	binding	competition with immobilised ligand	1 µM	47
CNCc1ccccc1-c1csc([C@@H](C)Nc2nc(C)nc3cc(OC)c(OC)cc23)c1	cell-free assay	competition with immobilised ligand	1 µM	99
COc1ncc2cc3ccccc3nc2c1C#N	binding	competition with immobilised ligand	5 µM	85
c1cnn2ncc(-c3ccnc(N4CCC45COC5)n3)c2c1	binding		1 µM	93
CN(C)CC#Cc1ccc(OCCCc2sc(N3CCc4cccc(C(=O)Nc5nc6ccccc6s5)c4C3)nc2C(=O)O)c(F)c1	cell-free assay	competition with immobilised ligand	1 µM	100
CN(CCCC(F)(F)F)c1nccc(-c2cnn3ncccc23)n1	binding		1 µM	100
Cc1cc(NC(=O)c2cccc(S(F)(F)(F)(F)F)c2)cc(-n2ccn3nc(-c4cccnc4)cc23)c1	cell-free assay	competition with immobilised ligand	1 µM	100
C[C@@H]1CCN(c2nccc(-c3cnn4ncccc34)n2)C1	binding		1 µM	93
CN(c1ccnc(CNc2nc(Nc3ccc4c(c3)CC(=O)N4)ncc2C(F)(F)F)n1)S(C)(=O)=O	cell-free assay	competition with immobilised ligand	1 µM	78
CCN1CCN(Cc2ccc(C(=O)Nc3ccc(C)c(Oc4ccc5c(c4)CC(=O)N5)c3)cc2C(F)(F)F)CC1	binding	competition with immobilised ligand	1 µM	86
